The text below walks through data of ChEMBL document CHEMBL1146147, “Study on synthesis and biological activity of a galactosylated piperazinyl porphyrin” (Bioorg Med Chem Lett, 2006).

Data set [1] in a line: Anticancer activity against human HNE1 cells at 6.25 ug/ml after 18 hrs by MTT assay. It is filed as functional. The essentials:
(§1)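 Human tumour cells (Bel-7404 liver, MCG stomach, HNE1 nasopharyngeal) exposed to compound in solution for 18 h at 37 °C under air with 5% CO2, either kept in the dark or irradiated at 650 nm, 20 J/cm². Viability read by MTT; activity reported as percent cell death.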
(In general: Formazan colour is commonly taken as a measure of viable cells.)

Data set [2] can be described thus: Anticancer activity against human MCG cells at 6.25 ug/ml after 18 hrs by MTT assay. It is filed as functional. In outline: as §1
For data set [3], the system named is BEL-7404 tumor cell line. The experiment in a line: Anticancer activity against human Bel7404 cells at 6.25 ug/ml after 18 hrs by MTT assay. The data set is classed as functional. In outline: as §1
Data set [4] deals with BEL-7404 tumor cell line. Kind of data set: Anticancer activity against human Bel7404 cells by MTT assay. The data set is classed as functional. The following applies: read-out: ID50 (the source's name). In outline:
(§2)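 MTT assay of human tumour cell lines (Bel-7404 liver, MCG stomach, HNE1 nasopharyngeal carcinoma) run in the absence of light. ID50 is taken as the concentration giving 50% cell death, in ug/ml.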

Data set [5] is described as follows: Anticancer activity against human MCG cells by MTT assay. The following applies: read-out: ID50 (the source's name). It is filed as functional. In outline: as §2
A short description of data set [6]: Anticancer activity against human HNE1 cells by MTT assay. The following applies: read-out: ID50 (the source's name). The data set is classed as functional. The essentials: as §2
A short description of data set [7]: Partition coefficient of the compound. It is filed as ADME. Conditions: octanol/water. The essentials:
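Compound distributed between the two non-miscible solvents octanol and water. Reported as the octanol/water partition ratio.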

Data set [8] is described as follows: Anticancer activity against human HNE1 cells with irradiation at 6.25 ug/ml after 18 hrs by MTT assay. It is filed as functional. In outline: (§3)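 Human tumour cells (Bel-7404, MCG, HNE1) incubated 18 h with compound at 6.25 ug/ml at 37 °C in air with 5% CO2. Cells irradiated at 650 nm, 20 J/cm²; parallel wells kept unirradiated. Cell death rate read by MTT.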

The nature of data set [9]: Anticancer activity against human MCG cells with irradiation at 6.25 ug/ml after 18 hrs by MTT assay. It is filed as functional. In outline:
as §3

The subject of data set [10] is BEL-7404 tumor cell line. Kind of data set: Anticancer activity against human Bel7404 cells with irradiation at 6.25 ug/ml after 18 hrs by MTT assay. It is filed as functional. The essentials: as §3

Converted amounts (≈) assume the structure as drawn.

As for `O=c1[nH]cc(F)c(=O)[nH]1` [FLUOROURACIL], the Activity (in data set [1]; in [2]; in the data set with BEL-7404 tumor cell line [3]) was 29% each time.
In the case of `O=C([C@H](O)[C@@H](O)[C@H](O[C@@H]1O[C@H](CO)[C@H](O)[C@H](O)[C@H]1O)[C@H](O)CO)N1CCNCC1` [GALACTOSYLATEDPIPERAZINE], the IC50 (in the data set with BEL-7404 tumor cell line [4]; in data set [5]; in [6]) was > 50 µg/mL in each case.
In the case of `Nc1ccc(-c2c3nc(c(-c4ccc(N)cc4)c4ccc([nH]4)c(-c4ccc(N)cc4)c4nc(c(-c5ccc(N)cc5)c5ccc2[nH]5)C=C4)C=C3)cc1`, the values for the IC50 (in the data set on BEL-7404 tumor cell line [4]; in data set [5]; in data set [6]) were 33 µg/mL (≈ 48.9 µM), 24 µg/mL (≈ 35.6 µM) and 28 µg/mL (≈ 41.5 µM), respectively. Besides, the Ratio in data set [7] turned out to be 42.
`O=C([C@H](O)[C@@H](O)[C@H](O[C@@H]1O[C@H](CO)[C@H](O)[C@H](O)[C@H]1O)[C@H](O)CO)N1CCN(c2ccc(-c3c4nc(c(-c5ccc(N6CCN(C(=O)[C@H](O)[C@@H](O)[C@H](O[C@@H]7O[C@H](CO)[C@H](O)[C@H](O)[C@H]7O)[C@H](O)CO)CC6)cc5)c5ccc([nH]5)c(-c5ccc(N6CCN(C(=O)[C@H](O)[C@@H](O)[C@H](O[C@@H]7O[C@H](CO)[C@H](O)[C@H](O)[C@H]7O)[C@H](O)CO)CC6)cc5)c5nc(c(-c6ccc(N7CCN(C(=O)[C@H](O)[C@@H](O)[C@H](O[C@@H]8O[C@H](CO)[C@H](O)[C@H](O)[C@H]8O)[C@H](O)CO)CC7)cc6)c6ccc3[nH]6)C=C5)C=C4)cc2)CC1`: the Activity is recorded as 96% in data set [8]; 19% in [1]; 19% in data set [2]; 96% in data set [9]; 96% in the data set with BEL-7404 tumor cell line [10]; 19% with BEL-7404 tumor cell line [3]. Further, the results for the IC50 (in the data set on BEL-7404 tumor cell line [4]; in data set [5]; in [6]) were 29 µg/mL (≈ 12.5 µM), 35 µg/mL (≈ 15.1 µM) and 33 µg/mL (≈ 14.3 µM), respectively. Moreover, the Ratio in data set [7] was 18.
